Reference: ChEMBL document CHEMBL4513216, “Probing the Open Global Health Chemical Diversity Library for Multistage-Active Starting Points for Next-Generation Antimalarials” (ACS Infect Dis, 2020)

assay: Toxicity liver stage against HepG2, at 10uM; type: cell-based; parameters: test concentration 10 uM, cell line HepG2-A16-CD81EGFP; conditions: human, HepG2-A16-CD81EGFP cells; read-out: INHIBITION
Outline: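 Uninfected HepG2-A16-CD81EGFP cells, 3 × 10^3 per well, 1536-well, plated on prespotted compound at 10 μM final, parasite-free screening media added to match infected plates; puromycin 10 μM positive, DMSO 0.5% negative; run in parallel with 48 h PbLuc assay at 37 °C, 5% CO2; viability by CellTiter-Glo luminescence, normalized to controls.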

| SMILES | cytotoxicity at 10 µM [%] |
| --- | --- |
| Cn1ncc2c1NC(=O)CC2c1cccs1 (stereo not drawn) | -0.585 |
| O=S(=O)(c1cccc(F)c1)N1C[C@@H]2COC[C@]2(COCC2CC2)C1 | 12.5 |
| COc1ccc(OCC(=O)n2nc(C)c(C)c2C)cc1 | -6.32 |
| O=C(c1ccco1)N1CCC2(CCC(=O)N2Cc2cccc(F)c2)CC1 | 2.84 |
| CC(C)C(=O)N1CCC2(CCCN(CCOc3ccccc3)C2)C1 (stereo not drawn) | 6.71 |
| CCCNC(=O)C1(Cc2cc(-c3ccccc3)no2)CCN(C(C)=O)C1 (stereo not drawn) | 6.6 |
| CC1(C(=O)NC2CCCC2)CCCN(c2cnccn2)C1 (stereo not drawn) | -5.81 |
| Cc1cc(C)n(Cc2cccc(C(=O)N3CCOCC3(C)C)c2)n1 | -3.51 |
| N#Cc1cnc2c(F)cc(F)cc2c1NC1CCN(CC(N)=O)CC1 | -2.89 |
| CN(C)c1ccc(CNC(=O)Nc2ccc(S(=O)(=O)C(F)F)cc2)cc1 | 9.25 |
| O=C(CCc1cc(Br)cs1)NCCCn1ccnc1 | 1.08 |
| NC(=O)C(NC(=O)c1ccc(NC2CC2)nc1)c1ccccc1 (stereo not drawn) | 10.8 |
| COc1ccc(CNCCc2cccc(C(N)=O)c2)cc1O | 8.42 |
| CCSCc1ccnc(NC(=O)C2CCCO2)c1 (stereo not drawn) | 5.39 |
| CC(=O)c1cc(Br)cc(F)c1OCC(=O)NC1CC1 | -6.16 |
| COC(=O)c1ccc(NC(C)c2ccc3c(c2)CC(=O)N3)nn1 (stereo not drawn) | 3.82 |
| CN1CCOC(CNC(=O)CCCc2ccccc2)C1 (stereo not drawn) | -0.95 |
| Cc1nc(CN2CCN(c3ccc(SC(C)C)nn3)CC2)cs1 | 5.71 |
| CCOc1ccc(Cl)c(C(=O)N2CCCC(c3cc(C)[nH]n3)C2)n1 (stereo not drawn) | 8.83 |
| COC1CCN(c2ccc(F)cc2CN(C)CC(N)=O)CC1 | -6.91 |
| CN(CCNC(=O)c1ccnc(-n2ccnc2)c1)C1CC1 | 3.31 |
| CCS(=O)(=O)CC(=O)NC(C)c1ccccc1Oc1ccccc1 (stereo not drawn) | -2.97 |
| c1coc(-c2nc(CN3CCOC(Cn4cccn4)C3)cs2)c1 (stereo not drawn) | -6.45 |

| SMILES | cytotoxicity at 10 µM [%] |
| --- | --- |
| CC(C)c1cc(C(=O)N2CCOCC2CC(=O)c2ccco2)nn1C (stereo not drawn) | 5.52 |
| CNC(=O)COc1ccc(CNCc2cc(F)ccc2F)cc1 | 3.53 |
| Cc1nc(-c2ccsc2)ccc1C(=O)N(C)CC(F)(F)F | -1.54 |
| NCc1csc(CCc2ccccc2)n1 | -0.138 |
| CC(c1nc(C2CC2)no1)N(C)Cc1ccc(C#N)cc1 (stereo not drawn) | 4.15 |
| COc1ccccc1CCNC(=O)CNC1CCc2nc(C)nn2C1 (stereo not drawn) | -12.3 |
| CN(CCC#N)C(=O)CN(C1CC1)C1CCc2ccccc21 (stereo not drawn) | -4.74 |
| COCCCn1ccc(NC(=O)NCCc2cccnc2)n1 | -0.996 |
| Cc1ccc(-c2nnc(C(C)NCCn3cc(C)cn3)o2)cc1 (stereo not drawn) | -15.8 |
| Cc1cccc(CNCC2COC3(CCCCC3)O2)c1C (stereo not drawn) | -139 |
| CC(C)c1cccc(-n2cc(O)c(C(N)=O)n2)c1 | -5.93 |
| CS(=O)(=O)CCNC(=O)N(Cc1ccoc1)C1CCCCC1 | 5.72 |
| NC(=O)CN1CCCN(C(=O)COc2cccc(F)c2)CC1 | -1.97 |
| CCCNC(=O)C1CCN(CC(O)c2ccccc2C(F)(F)F)CC1 (stereo not drawn) | 3.21 |
| Cc1nc(C)c(COc2ccc(N(C)S(C)(=O)=O)cc2)s1 | 23.2 |
| Cc1ccc(NCc2cc(C#N)ccc2F)cc1-n1nnnc1C | -1.66 |
| O=C(Nc1ccnn1Cc1ccccc1Cl)C1CCS(=O)(=O)C1 (stereo not drawn) | -3.95 |
| N#CC1C(=O)Nc2c(cnn2C2CCCC2)C12CCCC2 (stereo not drawn) | -7.54 |
| CC(C(=O)N1CCc2sccc2C1)N1CCC(S(N)(=O)=O)CC1 (stereo not drawn) | 9.26 |
| Cn1cc(CCCNC(=O)NC2CCN(CC(F)(F)F)C2=O)cn1 (stereo not drawn) | 6.51 |
| c1cncc(-c2ccnn2CN2CCOCC2)c1 | 3.44 |
| CCc1ccc(C(=O)NCc2ccnc(C)n2)cc1 | -4.91 |
| Cc1cc(CN(C)C2CCCN(c3cccnn3)C2)on1 (stereo not drawn) | 16 |

| SMILES | cytotoxicity at 10 µM [%] |
| --- | --- |
| CCN(CC)C(=O)CCNC(=O)N1CCC(c2ccccc2)C1 (stereo not drawn) | -3.26 |
| Cn1ccc(C(=O)N2CCC3(CC2)CC(Nc2cnccn2)CO3)n1 (stereo not drawn) | 4.35 |
| CN(C)CCOCC1CN(CCN(C)C)Cc2ccnn2C1 (stereo not drawn) | 0.656 |
| O=C(c1ccncc1)N1CCN2C[C@H](Oc3cccnc3)C[C@H]2C1 | 2.83 |
| CCOC(=O)CNc1nc(COC)nc2c1cnn2C | 9 |
| COCCCN1CC2(CCCN(c3ncnc4[nH]cnc34)C2)CCC1=O (stereo not drawn) | -2.95 |
| COc1ccc(OCc2cc(C(=O)N3CCC(O)CC3)n[nH]2)c(Cl)c1 | -1.69 |
| Cc1csc(CN(C)CCOc2ccccc2)n1 | -3.18 |
| CC(C)n1ccnc1C1CCCN(Cc2ccc(F)c(F)c2)C1 (stereo not drawn) | 3.89 |
| COCCN(Cc1nccs1)C(=O)c1cc(-c2ccc(C)s2)n[nH]1 | -8.84 |
| O=C(c1cc(=O)[nH][nH]1)N1CCCC2(CCC(=O)N(C3CCCC3)C2)C1 (stereo not drawn) | 0.988 |
| Cc1ccc([C@@H]2CN(C(=O)c3cc(C)n[nH]3)C[C@H]2NC(=O)C2CC2)cc1 | -7.77 |
| CCC(CO)NC(=O)c1cc(COc2ccc(OC)cc2Cl)[nH]n1 (stereo not drawn) | 2.2 |
| CCOCCNC(=O)c1cccc(S(=O)(=O)NC[C@@H]2C[C@H](F)CN2)c1 | -18.8 |
| Cc1cc(C(=O)N2CCN(C(=O)CC(C)C)[C@@H]3CS(=O)(=O)C[C@@H]32)no1 | -5.45 |
| O=C(c1ccc(-c2cc[nH]n2)cc1)N1CC[C@H](CO)[C@H](O)C1 | 4.52 |
| COCc1ncc(-c2nccn2CCS(C)(=O)=O)cn1 | -17.2 |
| CCn1ncnc1CN(C/C=C/c1ccccc1)CCOC | 4.3 |
| COCC(=O)N1CCCC(COc2ccccc2C)C1 (stereo not drawn) | 2.06 |
| O=C1CCCCCN1Cc1cccc(OC(F)F)c1 | -6.4 |
| COc1cccc(C2CCN2C(=O)c2cnccn2)c1 (stereo not drawn) | 12.2 |
| O=C(c1coc(COc2ccccc2F)n1)N1CCCO1 | 6.29 |
| CCn1nc(C)c(NC(=O)CN2CCN(C(C)=O)CC2)c1C | -6.67 |

| SMILES | cytotoxicity at 10 µM [%] |
| --- | --- |
| CN(Cc1ccccc1)C1(C(=O)NC(CO)CO)Cc2ccccc2C1 | 2.59 |
| CN1CCCCCC1C(=O)NCCCn1ncc2ccccc21 (stereo not drawn) | -1.43 |
| CC(=O)N1CCCn2nc(CNS(=O)(=O)Cc3ccccc3)cc2C1 | -6.19 |
| CC(=O)NCC1CCC2(CCN(c3ncc(C)cn3)CC2)O1 (stereo not drawn) | -3.09 |
| Cc1cc(C)c(CNC(=O)N(C)Cc2cccc(C#N)c2)c(=O)[nH]1 | -5.49 |
| Cc1ncc2c(n1)CN(CC(=O)NCCOc1ccccc1)CC2 | -8.66 |
| Cc1nc(CN2CCc3nn(C)c(=O)cc3C2)oc1C | -2.74 |
| Cc1ccc(-c2nc(C(=O)N3CCOCC3)cs2)c(C)c1 | 0.22 |
| CCN(Cc1ccc2c(c1)OCCO2)C(=O)c1ccc(C)[nH]c1=O | -4.6 |
| CC(C)c1ccc(OCCC(=O)N2CCCN(C(N)=O)CC2)cc1 | -15.5 |
| Cn1cc(C(=O)NCC2CCN(C(=O)NC3CCCCC3)CC2)cn1 | -4.92 |
| Cc1ccc(-c2n[nH]cc2CNCC2CCN(CC(C)O)CC2)cc1 (stereo not drawn) | -16.6 |
| Cc1nn(C)c(Cl)c1C1CCCN1C(=O)c1ccnn1C (stereo not drawn) | -4.87 |
| CC1CCCN(C(=O)CNC(=O)c2ccoc2)C1 (stereo not drawn) | -0.775 |
| CN(Cc1ccc(F)cc1)C(=O)CN1CCOC(Cn2cccn2)C1 (stereo not drawn) | 2.2 |
| CCn1ccnc1CN1CCCN(C(=O)c2cnc(C)cn2)CC1 | -12.3 |
| Cc1nc(CN2CCCN(C(=O)c3c(C)oc(C)c3C)CC2)cs1 | -14 |
| Cc1nc(C)c(CN2CCOC(CN(C)c3cccnn3)C2)s1 (stereo not drawn) | -7.16 |
| CCOCC(O)CN1CCN(C(=O)c2cccc3[nH]ncc23)CC1 (stereo not drawn) | -12.8 |
| COc1ccc(Cl)cc1C(=O)N(C)Cc1cc(C)on1 | -22.9 |
| O=C(CN1CCN(c2ccc3nncn3n2)CC1)NC1CCCCC1 | -12.6 |
| Cc1noc(C2CCN(C(=O)CCNc3ncccn3)CC2)n1 | -6.38 |
| Cc1ccc(SCC(=O)NS(=O)(=O)c2ccc3c(c2)OCCO3)cc1 | -22.1 |

| SMILES | cytotoxicity at 10 µM [%] |
| --- | --- |
| COc1ccccc1OCCN1CCCC(c2cc(C(N)=O)[nH]n2)C1 (stereo not drawn) | 3.71 |
| COc1ccnc(N2CCN(C(=O)Cc3ccc(C)s3)CC2)n1 | 0.818 |
| Cc1ccccc1CN(C)Cc1nc2c(cnn2C)c(=O)[nH]1 | 2.51 |
| Nc1ccc(-c2cnc(C3CCCN3)cn2)cn1 (stereo not drawn) | 2.19 |
| CCN(CC)C(=O)CN1CCc2c(nc(C3CCNCC3)nc2NC)C1 | 5.07 |
| N[C@@H](Cc1ccccc1)c1nnc(S(=O)(=O)Cc2cccc(Cl)c2)o1 | 7.87 |
| CCC(C)(N)c1nc(C(C)C)cc(=O)[nH]1 (stereo not drawn) | 14 |
| CC(C)(N)c1nc(C(F)F)cc(=O)[nH]1 | 11.9 |
| COc1ccc(C[C@H]2CN(c3nnc(C)s3)CC[C@@H]2OC)cc1 | -3.23 |
| O=C(c1ccco1)N1CCc2c(COCC3CC3)cncc2C1 | -71.3 |
| CC(C)n1nc(CNc2ncccn2)c2c1CN(C)CC2 | -142 |
| Cc1noc(C)c1CN1CC[C@H]2OCC[C@@H](C(=O)NCC3CC3)[C@@H]2C1 | -8.55 |
| COCC(=O)Nc1ccc2c(c1)C1(CCOCC1)CN2CCF | -99.6 |
| O=S(=O)(C1CC1)N1CCCn2cnc(COc3cccnc3)c2C1 | 1.4 |
| CC(C)N1CCC(N2CCC(C(=O)N(C)C)CC2)CC1 | 4.71 |
| COCCN1CCc2c(c(COc3cccnc3)nn2C)C1 | -113 |
| Fc1cnc(N2CCCC3(CCN(Cc4ccco4)C3)C2)nc1 (stereo not drawn) | -84.9 |
| CC(C)NC(=O)N1CCCn2cnc(CO)c2C1 | -151 |
| Cc1nn(C)cc1CN1C[C@H]2CC[C@@H](C1)N(Cc1c(C)noc1C)C2=O | 5.9 |
| CC(c1cn2ccsc2n1)n1cc2[nH]cccc-2c1=O (stereo not drawn) | -1.97 |
| Cc1cc2cccc(NC(=O)N3CC[C@H]4CC[C@@H](C3)N4C)c2o1 | 7.89 |
